Here are results for 18 compounds from ChEMBL document CHEMBL1949612, “Design, synthesis, and functionalization of dimeric peptides targeting chemokine receptor CXCR4” (J Med Chem, 2011).

Each structure is given as a SMILES string. *1 amine or outer side, *2 acyl side, *3 side chain or, on linkers, in order; H or OH if unused. Where a SMILES comes first, the peptide text is derived from it. Bridges are numbered along the chain shown (N, C = ends). Roman numbers before positions name the chains, in order. [ ]: non-standard residue; d: D form. The star is where a group is joined. C16 diacid = O=C(O)CCCCCCCCCCCCCCC(=O)*; Sebacoyl = O=C(CCCCCCCCC(=O)[*:2])[*:1]; 2Nal = N[C@@H](Cc1ccc2ccccc2c1)C(=O)O; Suberoyl = O=C(CCCCCCC(=O)[*:2])[*:1]; Adipoyl = O=C(CCCCC(=O)[*:2])[*:1]; Glutaryl = O=C(CCCC(=O)[*:2])[*:1]; dNMeOrn = CN[C@H](CCCN)C(=O)O; Suc = O=C(CCC(=O)[*:2])[*:1]

Broadly, the IC50 is the concentration needed to halve the response being measured.

The target in this test is C-X-C chemokine receptor type 4 (Homo sapiens, UniProt P61073). Description: Displacement of [125I]-CPCR4 from CXCR4 receptor in human Jurkat cells after 2 hrs by gamma counting. In kind it is cell-based. The procedure, abridged: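 Whole Jurkat cells (400000 per tube) in PBS/0.2% BSA were incubated with ~0.1 nM (3.1 kBq) 125I-CPCR4 and test peptide at 10^-11 to 10^-5 M, shaken 2 h at RT. Nonspecific binding was taken with 1 μM unlabeled CPCR4. Cells were pelleted, washed twice with cold PBS, and bound activity was counted. Runs were done in triplicate, repeated 2–3 times. IC50 was fitted by nonlinear regression.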
Chain of C-X-C chemokine receptor type 4 (P61073 whole entry): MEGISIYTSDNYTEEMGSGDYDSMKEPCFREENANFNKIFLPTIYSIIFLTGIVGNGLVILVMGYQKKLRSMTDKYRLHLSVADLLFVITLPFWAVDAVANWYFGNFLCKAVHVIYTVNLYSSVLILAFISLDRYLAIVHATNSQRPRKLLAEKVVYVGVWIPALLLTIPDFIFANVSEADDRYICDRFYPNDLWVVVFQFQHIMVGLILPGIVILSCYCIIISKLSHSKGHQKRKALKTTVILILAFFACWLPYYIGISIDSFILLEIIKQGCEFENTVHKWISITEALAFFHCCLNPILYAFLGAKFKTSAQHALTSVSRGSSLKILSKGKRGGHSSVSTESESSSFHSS
Consider `CC(=O)NCCC[C@@H]1C(=O)N[C@@H](CCCNC(N)=O)C(=O)N[C@@H](Cc2ccc3ccccc3c2)C(=O)NCC(=O)N[C@H](Cc2ccc(O)cc2)C(=O)N1C`, for which the half-inhibitory concentration (IC50) is 1000 nM.

Compound `CN1C(=O)[C@@H](Cc2ccc(O)cc2)NC(=O)CNC(=O)[C@H](Cc2ccc3ccccc3c2)NC(=O)[C@H](CCCNC(=N)N)NC(=O)[C@H]1CCCN` registered an IC50 of 6 nM.

Turning to `CC(=O)NCCC[C@@H]1C(=O)N[C@@H](CCCNC(=N)N)C(=O)N[C@@H](Cc2ccc3ccccc3c2)C(=O)NCC(=O)N[C@H](Cc2ccc(O)cc2)C(=O)N1C`, the IC50 was determined as 60 nM.

As for `CN1C(=O)[C@@H](Cc2ccc(O)cc2)NC(=O)CNC(=O)[C@H](Cc2ccc3ccccc3c2)NC(=O)[C@H](CCCN=C(N)N)NC(=O)[C@H]1CCCNC(=O)CCCC(=O)NCCC[C@@H]1C(=O)N[C@@H](CCCNC(N)=O)C(=O)N[C@@H](Cc2ccc3ccccc3c2)C(=O)NCC(=O)N[C@H](Cc2ccc(O)cc2)C(=O)N1C`, the IC50 worked out at 19 nM.

Compound `CN1C(=O)[C@@H](Cc2ccc(O)cc2)NC(=O)CNC(=O)[C@H](Cc2ccc3ccccc3c2)NC(=O)[C@H](CCCN=C(N)N)NC(=O)[C@H]1CCCNC(=O)CCCCCCCCCCCC(=O)NCCC[C@@H]1C(=O)N[C@@H](CCCNC(N)=O)C(=O)N[C@@H](Cc2ccc3ccccc3c2)C(=O)NCC(=O)N[C@H](Cc2ccc(O)cc2)C(=O)N1C` came in with an IC50 of 4 nM.

With `CN1C(=O)[C@@H](Cc2ccc(O)cc2)NC(=O)CNC(=O)[C@H](Cc2ccc3ccccc3c2)NC(=O)[C@H](CCCN=C(N)N)NC(=O)[C@H]1CCCNC(=O)CNC(=O)CC(=O)NCC(=O)NCCC[C@@H]1C(=O)N[C@@H](CCCN=C(N)N)C(=O)N[C@@H](Cc2ccc3ccccc3c2)C(=O)NCC(=O)N[C@H](Cc2ccc(O)cc2)C(=O)N1C`, the IC50 is 8 nM.

With `CN1C(=O)[C@@H](Cc2ccc(O)cc2)NC(=O)CNC(=O)[C@H](Cc2ccc3ccccc3c2)NC(=O)[C@H](CCCNC(=N)N)NC(=O)[C@H]1CCCNC(=O)CNC(=O)CCC(=O)NCC(=O)NCCC[C@@H]1C(=O)N[C@@H](CCCNC(=N)N)C(=O)N[C@@H](Cc2ccc3ccccc3c2)C(=O)NCC(=O)N[C@H](Cc2ccc(O)cc2)C(=O)N1C`, the half-inhibitory concentration (IC50) was 6 nM.

Consider `CN1C(=O)[C@@H](Cc2ccc(O)cc2)NC(=O)CNC(=O)[C@H](Cc2ccc3ccccc3c2)NC(=O)[C@H](CCCNC(=N)N)NC(=O)[C@H]1CCCNC(=O)CNC(=O)CCCC(=O)NCC(=O)NCCC[C@@H]1C(=O)N[C@@H](CCCNC(=N)N)C(=O)N[C@@H](Cc2ccc3ccccc3c2)C(=O)NCC(=O)N[C@H](Cc2ccc(O)cc2)C(=O)N1C`, for which the IC50 came out at 14 nM.

`CN1C(=O)[C@@H](Cc2ccc(O)cc2)NC(=O)CNC(=O)[C@H](Cc2ccc3ccccc3c2)NC(=O)[C@H](CCCNC(=N)N)NC(=O)[C@H]1CCCNC(=O)C[C@H](NC(=O)CCCCCNC(=O)CN1CCN(CC(=O)O)CCN(CC(=O)O)CCN(CC(=O)O)CC1)C(=O)NCCC[C@@H]1C(=O)N[C@@H](CCCNC(=N)N)C(=O)N[C@@H](Cc2ccc3ccccc3c2)C(=O)NCC(=O)N[C@H](Cc2ccc(O)cc2)C(=O)N1C` returned an IC50 of 98 nM.

`CN1C(=O)[C@@H](Cc2ccc(O)cc2)NC(=O)CNC(=O)[C@H](Cc2ccc3ccccc3c2)NC(=O)[C@H](CCCNC(=N)N)NC(=O)[C@H]1CCCNC(=O)CC(CC(=O)NCCC[C@@H]1C(=O)N[C@@H](CCCNC(=N)N)C(=O)N[C@@H](Cc2ccc3ccccc3c2)C(=O)NCC(=O)N[C@H](Cc2ccc(O)cc2)C(=O)N1C)NC(=O)CCCCCNC(=O)CN1CCN(CC(=O)O)CCN(CC(=O)O)CCN(CC(=O)O)CC1` (stereo partly drawn) showed a concentration for half-maximal inhibition (IC50) of 31 nM.

`CN1C(=O)[C@@H](Cc2ccc(O)cc2)NC(=O)CNC(=O)[C@H](Cc2ccc3ccccc3c2)NC(=O)[C@H](CCCNC(=N)N)NC(=O)[C@H]1CCCNC(=O)CNC(=O)C[C@H](NC(=O)CCCCCNC(=O)CN1CCN(CC(=O)O)CCN(CC(=O)O)CCN(CC(=O)O)CC1)C(=O)NCC(=O)NCCC[C@@H]1C(=O)N[C@@H](CCCNC(=N)N)C(=O)N[C@@H](Cc2ccc3ccccc3c2)C(=O)NCC(=O)N[C@H](Cc2ccc(O)cc2)C(=O)N1C` had an IC50 of 39 nM.

The compound `CN1C(=O)[C@@H](Cc2ccc(O)cc2)NC(=O)CNC(=O)[C@H](Cc2ccc3ccccc3c2)NC(=O)[C@H](CCCN=C(N)N)NC(=O)[C@H]1CCCNC(=O)CNC(=O)CC(CC(=O)NCC(=O)NCCC[C@@H]1C(=O)N[C@@H](CCCN=C(N)N)C(=O)N[C@@H](Cc2ccc3ccccc3c2)C(=O)NCC(=O)N[C@H](Cc2ccc(O)cc2)C(=O)N1C)NC(=O)CCCCCNC(=O)CN1CCN(CC(=O)O)CCN(CC(=O)O)CCN(CC(=O)O)CC1` showed an IC50 of 17 nM.

`CN1C(=O)[C@@H](Cc2ccc(O)cc2)NC(=O)CNC(=O)[C@H](Cc2ccc3ccccc3c2)NC(=O)[C@H](CCCN=C(N)N)NC(=O)[C@H]1CCCNC(=O)CCCCC(=O)NCCC[C@@H]1C(=O)N[C@@H](CCCN=C(N)N)C(=O)N[C@@H](Cc2ccc3ccccc3c2)C(=O)NCC(=O)N[C@H](Cc2ccc(O)cc2)C(=O)N1C` (I: cyclo([2Nal]G[dY][dNMeOrn]R) / II: cyclo([2Nal]G[dY][dNMeOrn]R); linker I:4-II:4 via Adipoyl): the IC50 turned out to be 4 nM.

Compound `CN1C(=O)[C@@H](Cc2ccc(O)cc2)NC(=O)CNC(=O)[C@H](Cc2ccc3ccccc3c2)NC(=O)[C@H](CCCNC(=N)N)NC(=O)[C@H]1CCCNC(=O)CCCCCCCCCCCCCCC(=O)NCCC[C@@H]1C(=O)N[C@@H](CCCNC(=N)N)C(=O)N[C@@H](Cc2ccc3ccccc3c2)C(=O)NCC(=O)N[C@H](Cc2ccc(O)cc2)C(=O)N1C` (I: cyclo([2Nal]G[dY][dNMeOrn]R) / II: cyclo([2Nal]G[dY][dNMeOrn]R); linker I:4-II:4 via C16 diacid) showed an IC50 of 33 nM.

Compound `CN1C(=O)[C@@H](Cc2ccc(O)cc2)NC(=O)CNC(=O)[C@H](Cc2ccc3ccccc3c2)NC(=O)[C@H](CCCNC(=N)N)NC(=O)[C@H]1CCCNC(=O)CCCC(=O)NCCC[C@@H]1C(=O)N[C@@H](CCCNC(=N)N)C(=O)N[C@@H](Cc2ccc3ccccc3c2)C(=O)NCC(=O)N[C@H](Cc2ccc(O)cc2)C(=O)N1C` (I: cyclo([2Nal]G[dY][dNMeOrn]R) / II: cyclo([2Nal]G[dY][dNMeOrn]R); linker I:4-II:4 via Glutaryl) displayed an IC50 of 4 nM.

Turning to `CN1C(=O)[C@@H](Cc2ccc(O)cc2)NC(=O)CNC(=O)[C@H](Cc2ccc3ccccc3c2)NC(=O)[C@H](CCCN=C(N)N)NC(=O)[C@H]1CCCNC(=O)CCCCCCCCC(=O)NCCC[C@@H]1C(=O)N[C@@H](CCCN=C(N)N)C(=O)N[C@@H](Cc2ccc3ccccc3c2)C(=O)NCC(=O)N[C@H](Cc2ccc(O)cc2)C(=O)N1C` (I: cyclo([2Nal]G[dY][dNMeOrn]R) / II: cyclo([2Nal]G[dY][dNMeOrn]R); linker I:4-II:4 via Sebacoyl), the IC50 was found to be 2 nM.

In the case of `CN1C(=O)[C@@H](Cc2ccc(O)cc2)NC(=O)CNC(=O)[C@H](Cc2ccc3ccccc3c2)NC(=O)[C@H](CCCNC(=N)N)NC(=O)[C@H]1CCCNC(=O)CCCCCCC(=O)NCCC[C@@H]1C(=O)N[C@@H](CCCNC(=N)N)C(=O)N[C@@H](Cc2ccc3ccccc3c2)C(=O)NCC(=O)N[C@H](Cc2ccc(O)cc2)C(=O)N1C` (I: cyclo([2Nal]G[dY][dNMeOrn]R) / II: cyclo([2Nal]G[dY][dNMeOrn]R); linker I:4-II:4 via Suberoyl), the IC50 stood at 3 nM.

Compound `CN1C(=O)[C@@H](Cc2ccc(O)cc2)NC(=O)CNC(=O)[C@H](Cc2ccc3ccccc3c2)NC(=O)[C@H](CCCNC(=N)N)NC(=O)[C@H]1CCCNC(=O)CCC(=O)NCCC[C@@H]1C(=O)N[C@@H](CCCNC(=N)N)C(=O)N[C@@H](Cc2ccc3ccccc3c2)C(=O)NCC(=O)N[C@H](Cc2ccc(O)cc2)C(=O)N1C` (I: cyclo([2Nal]G[dY][dNMeOrn]R) / II: cyclo([2Nal]G[dY][dNMeOrn]R); linker I:4-II:4 via Suc) came in with a half-inhibitory concentration (IC50) of 12 nM.
